In ChEMBL document CHEMBL4513216, “Probing the Open Global Health Chemical Diversity Library for Multistage-Active Starting Points for Next-Generation Antimalarials” (ACS Infect Dis, 2020) one finds cytotoxicity data, which are given here for 95 compounds.

Each structure is given as a SMILES string.

This data set in a line: Toxicity liver stage against HepG2, at 10uM. Format: cell-based. The arrangement: test concentration 10 uM, cell line HepG2-A16-CD81EGFP. Conditions: human, HepG2-A16-CD81EGFP cells; read-out: INHIBITION
A digest of the protocol: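 Uninfected HepG2-A16-CD81EGFP cells, 3 × 10^3 per well, 1536-well, plated on prespotted compound at 10 μM final, parasite-free screening media added to match infected plates; puromycin 10 μM positive, DMSO 0.5% negative; run in parallel with 48 h PbLuc assay at 37 °C, 5% CO2; viability by CellTiter-Glo luminescence, normalized to controls.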
Regarding `CC(C)NC(=O)CC1COC2(CCN(Cc3cccs3)CC2)C1` (stereo not given), the cytotoxicity at 10 µM is 4.57%.
Consider `CCOCC(=O)NCC(Cc1cccc(F)c1)n1cccc1` (stereo not given), for which the cytotoxicity at 10 µM is -6.22%.
On to `CC(=O)N1CCC(Oc2ccc(Cl)cc2C(=O)N2CCCO2)CC1`, for which the cytotoxicity at 10 µM was found to be 15.3%.
`CC(=O)Nc1ccc(CN2CCc3[nH]cnc3C2c2nccn2C)cc1` (stereo not given): the cytotoxicity at 10 µM is -182%.
As for `Cc1noc(C)c1CN1CCN(C(=O)C(C(C)C)n2cncn2)CC1` (stereo not given), the figure is 1.4%; as for `Cn1ccnc1CN1C[C@H]2CN(S(C)(=O)=O)CCN2C1=O`, -6.04%.
As for `COCCN1C(=O)[C@]2(CC[C@@H]3CN(C(=O)NC(C)C)C[C@@H]32)N=C1C`, the figure is -57.5%; as for `CC(C)c1cc(N2CCC(NS(C)(=O)=O)C2)nc(C(C)C)n1` (stereo not given), 4.34%; as for `Cc1ccc(C(=O)N2C[C@H](OCC3CCOCC3)[C@H]3OCCC[C@H]32)o1`, -0.714%.
On to `COCC(=O)NCCn1ccc2c(OC)cccc21`, for which the cytotoxicity at 10 µM is 3.07%.
As for `NC(=O)NCCC(=O)NCc1nn(-c2ccccc2)c2c1CCC2`, the figure is -9.83%.
As for `CC(C)C(=O)N1CCN(C(=O)c2cscn2)[C@H]2CS(=O)(=O)C[C@H]21`, the figure is -7.15%; as for `Cc1noc(C)c1C(=O)N1C[C@@H]2C[C@@H](c3ccncn3)O[C@@H]2C1`, -70%; as for `COc1ccc(Cl)cc1-n1nc(C2CCCC2)nc1Cn1cnnn1`, -15.5%.
As for `CN1CCN(C(=O)c2cccc(CN3CCOCC3)c2)CC1`, the figure is 2.46%; as for `COc1ccc(CNc2c(C)nn(C(C)C)c2C)cc1`, -37.1%; as for `Cc1noc([C@@H]2CC[C@@H]3[C@@H](CCN3S(=O)(=O)c3cccnc3)O2)n1`, -13.1%.
`O=C(c1ccc(-n2cccn2)nc1)N1CCC(Nc2cccnn2)CC1`: the cytotoxicity at 10 µM is -1.08%.
As for `N#Cc1c2n(c3c(N)ncnc13)CCCCC2`, the figure is 15.1%; as for `CN(Cc1cccnc1)C[C@@H]1OC[C@H]2CN(Cc3ccoc3)CC[C@H]21`, -137%; as for `Cc1ccc(N2C[C@H](C(=O)N3CCOCC3)[C@@H]3CCO[C@@H]3C2)nn1`, -66.8%.
Turning to `O=C(Nc1cnn(-c2ccccc2Cl)c1)N[C@@H]1C=C[C@H](CO)C1`, the cytotoxicity at 10 µM was found to be 0.836%.
Consider `CC(C)c1cc(C(=O)N2CCNCC2C(=O)NCc2ccncc2)on1` (stereo not given), for which the cytotoxicity at 10 µM is -7.6%.
Turning to `O=C1C[C@H]2[C@@H](CCN2C(=O)Cc2ccsc2)N1Cc1cccnc1`, the cytotoxicity at 10 µM was -0.331%.
As for `COc1nccnc1-c1cccc(-c2ccn(CC3COCCO3)n2)c1` (stereo not given), the figure is -3.65%.
As for `O=C(NCC1CCCN1Cc1ccccc1)NCC1(O)CCC1` (stereo not given), the cytotoxicity at 10 µM was -9.17%.
For `CCn1cc(CN2CCCn3nc(CNC(=O)C4CCC4)cc3C2)cn1`, the cytotoxicity at 10 µM was -11.6%.
As for `Cc1noc(C)c1CN1C[C@@H]2COC[C@]2(COc2ccc(C#N)cn2)C1`, the figure is 9.49%; as for `CCN(CCC(=O)OC)S(=O)(=O)c1cnc2c(c1)c(C)nn2C`, -15.2%; as for `CN1CCOC(CNCc2csc(C3CCCC3)n2)C1` (stereo not given), -0.383%.
As for `NCc1csc(CCc2ccccc2)n1`, the figure is -0.138%; as for `Cc1[nH]nc(CCC(=O)NCC2CCN(C3CCCCC3)C2)c1C` (stereo not given), -5.08%; as for `Cc1noc(OCCOc2ccc(C#N)cc2)n1`, 0.00742%.
As for `O=c1oc(-c2cccs2)nn1CC1(O)CCCCC1`, the figure is 8.52%; as for `O=C(NCC1CCOCC1)c1cc(-c2ccncc2)c2cnccc2n1`, -0.762%.
In the case of `Cc1cnc2c(C(=O)N(C)Cc3cc(C4CC4)[nH]n3)cnn2c1`, the cytotoxicity at 10 µM was -5.71%.
As for `CN(C)CC(=O)NC1CC(=O)N(CCc2ccccc2)C1` (stereo not given), the figure is -1.73%; as for `COc1ccccc1OC1CN(C(=O)C(c2ccccc2F)N(C)C)C1` (stereo not given), 3.91%; as for `CNc1nc(C)cc(NCc2cc(C)cc3c(C)c(C)[nH]c23)n1`, -30.2%.
Take `CCn1ccnc1CN(C)Cc1nc(Cc2ccccc2F)no1`: the cytotoxicity at 10 µM is 0.686%.
As for `Cc1ccsc1[C@@H]1CCN(C(=O)CCOc2ccccc2)C[C@H]1O`, the figure is -0.602%; as for `CCn1cc(CN2CCCN(C(=O)C3(C)CCOCC3)CC2)cn1`, -45.4%; as for `N#CC1COCCN1C(=O)c1ccc2cc[nH]c2c1` (stereo not given), 7.75%.
As for `CNC(=O)C1(c2cnccn2)CCCN1C(=O)c1ccccc1F` (stereo not given), the figure is -17.1%; as for `CC(=O)NCCC(=O)NC1(c2ccc(Cl)c(Cl)c2)CC1`, 7.49%.
As for `c1cncc(N2CCOCC3(CCCN(Cc4cccs4)C3)C2)c1` (stereo not given), the figure is 14.8%; as for `CCc1nn(-c2cc(Oc3cc(C)ccc3C)nc(C)n2)c(N)c1C#N`, 58.4%; as for `O=S1(=O)NCC2(CCCN(Cc3cccnc3)C2)Oc2ncccc21` (stereo not given), 6.28%.
Regarding `COc1cccc(F)c1C(C)NC(=O)NCc1cc(C(C)C)no1` (stereo not given), the cytotoxicity at 10 µM is 4.25%.
Consider `CCc1noc(C(C)N2CCN(Cc3ncc(C(C)(C)C)o3)CC2)n1` (stereo not given), for which the cytotoxicity at 10 µM is -6.62%.
As for `Cc1noc(C)c1-c1cncc(C2CCCN2Cc2ncccc2F)n1` (stereo not given), the cytotoxicity at 10 µM amounted to 7.84%.
With `Nc1ncccc1CN1C[C@H]2OC(=O)N(Cc3ccccn3)[C@H]2C1`, the cytotoxicity at 10 µM amounted to 13.9%.
On to `O=C(c1cccnc1-c1ccoc1)N1C[C@@H]2CC[C@H]1C2`, for which the cytotoxicity at 10 µM is 6.3%.
For the compound `CC(C)N1CCC2(CC1)CC(NCc1ccccn1)c1ccccc1O2` (stereo not given), the cytotoxicity at 10 µM amounted to 0.806%.
Turning to `CC(NC(=O)NCCNc1ccccn1)c1cccs1` (stereo not given), the cytotoxicity at 10 µM stood at 1.48%.
As for `Cc1nn(-c2ccccc2)c2c1C(c1ccc(C(=O)O)cc1)CC(=O)N2` (stereo not given), the figure is 10.6%.
As for `O=C(C1CCCC1)N1CCCC2(CCN(c3cnccn3)CC2)C1`, the figure is 9.53%; as for `O=C(c1cccs1)N1CCc2ncnc(C3CCOC3)c2CC1` (stereo not given), -85.4%.
As for `CCC(O)CN1CCN(C(=O)c2cccn2Cc2ccncc2)CC1` (stereo not given), the cytotoxicity at 10 µM was -13%.
As for `O=C(c1ccccc1F)N1CCOC(c2nc(-c3ncccn3)no2)C1` (stereo not given), the figure is -2.5%; as for `O=C(NC1CCC1)[C@@H]1CCO[C@@H]2CCN(CCc3ccccc3)C[C@H]21`, -7.24%.
On to `Cc1ncnc(NCCCN2CCCCC2CO)c1C` (stereo not given), for which the cytotoxicity at 10 µM is -2.35%.
As for `CCOC(=O)NCCNC(=O)c1cc(Br)cn1C(C)C`, the figure is 9.08%; as for `CSCc1cccc(S(=O)(=O)Nc2cc(C)on2)c1`, 6.27%; as for `CCOc1ccc(CN2CCN(CCOC)[C@@H]3CS(=O)(=O)C[C@@H]32)cc1`, -1.25%.
As for `CCc1cc(NCCc2cc(F)cc(F)c2)n2nccc2n1`, the figure is 19.5%.
Regarding `Cc1nc(C)n(CC2CN(CC(=O)Nc3nccs3)CCO2)n1` (stereo not given), the cytotoxicity at 10 µM was -13.8%.
For the compound `CC(C(=O)N1CCn2cncc2C1)N1C[C@@H](C)O[C@@H](C)C1` (stereo not given in full), the cytotoxicity at 10 µM was 3.13%.
`O=C1CCCCCN1CCC(=O)N1CCCC(c2ccn[nH]2)C1` (stereo not given): the cytotoxicity at 10 µM was determined as 9.01%.
As for `COC(=O)c1cc2c(OC)c(C)c(OC)cc2[nH]1`, the figure is -12.8%; as for `CCCn1cnc2c1CN(S(=O)(=O)Cc1ccccc1)[C@H](C(=O)OC)C2`, -4.84%.
As to `Clc1ccc(C2NCCc3cc4c(cc32)OCCO4)cc1` (stereo not given), the cytotoxicity at 10 µM is -16.3%.
For `COC(=O)CC1CCCCN1CC(=O)Nc1cc(F)ccc1F` (stereo not given), the cytotoxicity at 10 µM stood at 6.55%.
Turning to `CC(NC(N)=O)C(=O)N(C)CCCc1cc(-c2ccccc2)no1` (stereo not given), the cytotoxicity at 10 µM was -1.86%.
As to `CCn1cc(C(=O)N2CCOC(c3nc(-c4cccs4)no3)C2)cn1` (stereo not given), the cytotoxicity at 10 µM came to 2.91%.
Consider `CO[C@H]1CCN(C(=O)c2ccc3[nH]nnc3c2)C[C@@]12CCCO2`, for which the cytotoxicity at 10 µM is -5.38%.
As for `CN(C)C1(CNC(=O)C2CCCN2Cc2ccc(F)cc2)CCOCC1` (stereo not given), the figure is 3.25%.
As for `O=C(Cc1ccccn1)NCC1OCCc2cn(CC3CC3)nc21` (stereo not given), the figure is 7.51%; as for `O=C1CCC2(CCC(NC3CCOC3)CC2)N1Cc1ccncc1` (stereo not given), 3.61%; as for `CCOCC1CC2(CCN(C(=O)CC3=CCCCC3)CC2)CO1` (stereo not given), -3.95%.
As for `CCOCCN1CCN(CC(=O)N2CCCC2)CC1C` (stereo not given), the figure is -3.82%; as for `O=C(CCn1ccnc1)N1CCCC(n2cncn2)C1` (stereo not given), 0.0383%; as for `CCC(C)(NCc1ncc(C(C)C)o1)c1nccs1` (stereo not given), 18.9%.
`CCCn1nnnc1COc1ccc(C(=O)OC)cc1OC`: the cytotoxicity at 10 µM is -1.9%.
As for `COc1ncccc1NC(=O)N(Cc1ccc(C)o1)C1CC1`, the figure is -1.83%.
As for `CC(C)c1nnc2n1CC(CNCc1ccc3c(c1)OCCO3)CC2` (stereo not given), the figure is -5.92%; as for `Cc1ccnc(N2CCN(C3CCS(=O)(=O)C3)CC2)n1` (stereo not given), -2.71%.
Take `Cc1cnn(CC(C)NCc2csc(-c3ccsc3)n2)c1` (stereo not given): the cytotoxicity at 10 µM was -6.79%.
As for `CN(CCCNC(=O)c1ccccc1F)CC(F)(F)F`, the cytotoxicity at 10 µM was -9.25%.
For `Cc1cccc(-c2nccnc2C2CCCN(C)C2)c1C` (stereo not given), the cytotoxicity at 10 µM was found to be 5.62%.
As for `COc1ccccc1C(=O)NC(C)CC(=O)O` (stereo not given), the figure is -2.43%; as for `CS(=O)(=O)N1CC[C@H]2OCC[C@@]2(C(=O)NCCc2ccccn2)C1`, -101%; as for `Cc1ccc(CN(C(=O)NCC2CCCO2)C2CC2)o1` (stereo not given), -151%.
As for `CCc1ccc(O)c(C(=O)NC2CCN(S(=O)(=O)CC)CC2)c1`, the figure is 7.37%; as for `CN(CCc1nc(-c2cccc(Cl)c2)no1)CCn1cccn1`, 8.86%.
